Our source for the IC50 values is publication PMC6882486 (Journal of Enzyme Inhibition and Medicinal Chemistry, 2019).

One experiment has as its system HCT116. The experiment can be described thus: MTT anti-tumour cell proliferation in vitro, HCT116. The class given is cell-based. The settings on record: Homo sapiens, HCT-116, 36 h, read-out: Cells IC50 (μM) HCT116. The procedure, abridged:
(§1)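 Cells grown in RPMI1640 with 10% foetal bovine serum at 37 °C, 5% CO2. Seeded at 5000/well in triplicate and allowed 6 h to adhere. Treated with a concentration series of test compound for 36 h. Reference CDK inhibitor at the same concentrations served as positive control, and DMSO as negative control. Stained with 5% MTT; absorbance read at 570 nm.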

For another experiment, the target named is CDK2 (Homo sapiens, UniProt P24941). The experiment can be described thus: ADP-Glo Kinase Assay, cell-free detection of CDK2 activity. The class given is biochemical. On the technique in general: ADP-Glo first removes unused ATP, then detects ADP through luciferase.
Another experiment deals with A549. The experiment can be described thus: MTT anti-tumour cell proliferation in vitro, A549. The class given is cell-based. The conditions noted are these: Homo sapiens, A549, 36 h, read-out: Cells IC50 (μM) A549. An outline of the steps:
as §1

Take `CNC(=O)c1nn(C)c2c1C(C)(C)Cc1cnc(Nc3ccc(N4CCN(C)CC4)cc3)nc1-2` [Milciclib]: the concentration for half-maximal inhibition (IC50) (commonly the concentration needed to halve the response being measured) in the experiment on HCT116 was determined as 1.1 ± 0.3 µM; at CDK2, 0.0527 ± 0.0031 µM; with A549, 3.7 ± 0.4 µM.
